Measurements: ChEMBL document CHEMBL4613263, “Optimization of Tetrahydroindazoles as Inhibitors of Human Dihydroorotate Dehydrogenase and Evaluation of Their Activity and In Vitro Metabolic Stability” (J Med Chem, 2020)
Calls of active or inactive are those of the source. The calls are words filed in the database; no cut-off is given here.

How the values were obtained:
[1] = molecular target: T1, Dihydroorotate dehydrogenase (quinone), mitochondrial (Homo sapiens, UniProt Q02127); assay: Inhibition of DHODH in human ARN8 cells assessed as increase in p53 level at 20 nM incubated for 24 hrs in presence of pan-caspase inhibitor, Z-VAD-FMK by Western blot analysis; format: cell-based
In short: (§1)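 ARN8 cells treated 24 h at 20 nM, with 20 µM Z-VAD-FMK or vehicle added 4.5 h before harvest. Etoposide arm was 20 µM for 1 h alongside Z-VAD-FMK. Lysates normalized for protein and analysed by western blot for p53, p-Ser15 p53, γ-H2AX, H2AX and cleaved PARP (85 kDa) against stain-free total-protein loading.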

[2] = molecular target: T1, Dihydroorotate dehydrogenase (quinone), mitochondrial; assay: Inhibition of DHOH in human ARN8 cells assessed as gammaH2AX level at 20 nM incubated for 24 hrs treated with pan-capse inhibitor, Z-VAD-FMK for 4.5 hrs prior to harvesting by Western blot analysis; format: cell-based; in short: as §1
[3] = Antiproliferative activity against human ARN8 cells assessed as reduction in cell viability incubated for 72 hrs by SRB assay; format: functional, cell-based; conditions: Homo sapiens, ARN8, 72 h; read-out: IC50
[4] = molecular target: T1, Dihydroorotate dehydrogenase (quinone), mitochondrial; assay: Inhibition of DHODH in human ARN8 cells assessed as induction of DNA damage by measuring increase in p53 phosphorylation at Ser15 at 20 nM incubated for 24 hrs in presence of 100 uM […], uridine by Western blot analysis; format: cell-based
In short: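 ARN8 cells seeded at 15×10^4 per well and left 24 h. Treated 24 h at 20 nM, or with etoposide at 20 µM for 1 h, with 100 µM uridine where indicated. Lysates made in LDS buffer and protein-normalized, then run on 4–15% gels and transferred to PVDF. Phospho-proteins blocked in BSA, others in milk; primary antibodies overnight at 4 °C, ECL detection. Loading judged by stain-free total protein.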

[5] = molecular target: T1, Dihydroorotate dehydrogenase (quinone), mitochondrial; assay: Inhibition of DHODH in human ARN8 cells assessed as DNA damage by measuring Chk1 phosphorylation at Ser345 at 20 nM incubated for 24 hrs by Western blot analysis; format: cell-based
In short: (§2)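 ARN8 cells treated 24 h before lysis in LDS buffer and protein normalization. Western blot blocked in 5% BSA/TBS-T, primary antibody overnight at 4 °C, HRP secondary and ECL detection. Loading taken from stain-free total protein.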

[6] = molecular target: T1, Dihydroorotate dehydrogenase (quinone), mitochondrial; assay: Inhibition of DHODH in human ARN8 cells assessed as induction of DNA damage by measuring increase in p53 phosphorylation at Ser15 at 20 nM incubated for 24 hrs in presence of pan-caspase inhibitor, Z-VAD-FMK by Western blot analysis; format: cell-based; in short: as §1
[7] = molecular target: T1, Dihydroorotate dehydrogenase (quinone), mitochondrial; assay: Inhibition of DHOH in human ARN8 cells assessed as increase in cleaved PARP level at 20 nM incubated for 24 hrs by Western blot analysis; format: cell-based; in short: as §1
[8] = molecular target: T1, Dihydroorotate dehydrogenase (quinone), mitochondrial; assay: Inhibition of […] in human ARN8 cells assessed as decrease in Bcl2 protein expression at 20 nM incubated for 24 hrs in presence of pan-caspase inhibitor, Z-VAD-FMK by Western blot analysis; format: cell-based
[9] = species: Homo sapiens; assay: Antiproliferative activity against human ARN8 cells assessed as reduction in cell viability at 0.005 to 10 uM incubated for 72 hrs in presence of 100 uM […], uridine by SRB assay; format: functional, cell-based
[10] = molecular target: T1, Dihydroorotate dehydrogenase (quinone), mitochondrial; assay: Inhibition of recombinant human DHODH using dihydroorotic acid as substrate measured for 68 mins by DCIP based colorimetric assay
[11] = molecular target: T1, Dihydroorotate dehydrogenase (quinone), mitochondrial; assay: Inhibition of DHODH in human ARN8 cells assessed as DNA damage by measuring Chk2 phosphorylation at Thr68 at 20 nM incubated for 24 hrs by Western blot analysis; format: cell-based; in short: as §2
[12] = molecular target: T1, Dihydroorotate dehydrogenase (quinone), mitochondrial; assay: Inhibition of DHOH in human ARN8 cells assessed as increase in caspase 3/7 activity at 20 nM incubated for 48 hrs in presence of pan-caspase inhibitor, Z-VAD-FMK by live cell imaging analysis; format: cell-based
In short: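 ARN8 cells seeded at 4×10^3 per well and left 24 h, then given 20 nM compound in medium containing 2 µM caspase-3/7 substrate and 0.3 µM YOYO-3 (0.2% DMSO). Where indicated, 100 µM uridine or 20 µM Z-VAD-FMK was added. Cells imaged every 2 h for 48.5 h in an IncuCyte. Positive-cell counts per mm² normalized to confluence %; mean ± SD of three technical replicates.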

[13] = molecular target: T1, Dihydroorotate dehydrogenase (quinone), mitochondrial; assay: Inhibition of […] in human ARN8 cells assessed as decrease in Bcl2 protein expression at 20 nM incubated for 24 hrs by Western blot analysis; format: cell-based
[14] = Metabolic stability in CD-1 mouse liver microsomes assessed as half life at 1 uM incubated for 60 mins by LC-MS/MS analysis; format: ADME, Microsome; conditions: CD-1, mouse, liver microsomes
In short: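 Compound at 1 µM with 1.0 mg/mL human or mouse liver microsomes in 50 mM potassium phosphate pH 7.4, preincubated 5 min at 37 °C. Started with 1 mM NADPH (or blank buffer). Quenched with cold acetonitrile containing glipizide at 0, 5, 15, 30, 60 min. Parent loss tracked by LC-MS/MS in MRM mode; t½ = 0.693/k from slope of peak-area ratio versus time.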

T1 sequence (Q02127 whole entry): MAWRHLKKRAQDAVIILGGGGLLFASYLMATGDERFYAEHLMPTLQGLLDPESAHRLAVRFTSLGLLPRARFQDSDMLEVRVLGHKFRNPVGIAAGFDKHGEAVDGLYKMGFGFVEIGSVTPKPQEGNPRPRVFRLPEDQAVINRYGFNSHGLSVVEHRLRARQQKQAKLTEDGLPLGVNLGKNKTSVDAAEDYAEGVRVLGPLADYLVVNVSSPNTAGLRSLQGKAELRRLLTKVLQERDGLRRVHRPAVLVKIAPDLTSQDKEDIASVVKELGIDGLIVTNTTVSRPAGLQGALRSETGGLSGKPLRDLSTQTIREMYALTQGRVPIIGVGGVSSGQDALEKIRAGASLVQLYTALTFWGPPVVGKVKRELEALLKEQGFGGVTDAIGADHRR

In the case of `O=C(N[C@@H]1CCCc2c1cnn2-c1ccccc1F)c1ncn2c1CCCC2`, the inhibition [1] is reported as “Active”, the inhibition [2] is reported as “inactive” and the IC50 [3] is reported as 22 nM. For the same compound, the inhibition [4] was “inactive”, the inhibition [5] was “inactive” and the inhibition [6] was “Active”. The inhibition [7] was “Active”, the inhibition [8] was “Active” and the Activity [9] was “inactive”. The IC50 [10] was < 5 nM, the inhibition [11] was “inactive” and the inhibition [12] was “inactive”. For the same compound, the inhibition [13] was “Active” and the half-life at 1 µM [14] was 36 min.
